Measurements published in ChEMBL document CHEMBL3045880, “Design and syntheses of novel N-(benzothiazol-5-yl)-4,5,6,7-tetrahydro-1H-isoindole-1,3(2H)-dione and N-(benzothiazol-5-yl)isoindoline-1,3-dione as potent protoporphyrinogen oxidase inhibitors” (J Agric Food Chem, 2011).

Experiments:
[1] = target: T1, Protoporphyrinogen oxidase (Homo sapiens) (UniProt P50336); test: Inhibition of Homo sapiens (human) recombinant protoporphyrinogen oxidase by fluorescence detection
T1 sequence (whole entry): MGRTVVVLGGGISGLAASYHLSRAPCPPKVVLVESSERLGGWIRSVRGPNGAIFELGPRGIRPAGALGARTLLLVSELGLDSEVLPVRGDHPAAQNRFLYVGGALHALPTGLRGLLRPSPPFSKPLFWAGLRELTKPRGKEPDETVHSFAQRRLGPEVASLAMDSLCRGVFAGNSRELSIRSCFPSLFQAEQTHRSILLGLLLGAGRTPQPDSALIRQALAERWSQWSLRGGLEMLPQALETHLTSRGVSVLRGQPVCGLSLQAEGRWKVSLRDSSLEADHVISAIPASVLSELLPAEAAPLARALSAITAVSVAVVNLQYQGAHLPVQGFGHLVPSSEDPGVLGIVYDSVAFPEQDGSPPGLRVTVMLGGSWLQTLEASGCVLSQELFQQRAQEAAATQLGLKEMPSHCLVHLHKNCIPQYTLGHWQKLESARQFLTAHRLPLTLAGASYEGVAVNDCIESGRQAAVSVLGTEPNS

Setaria faberi [2] = test: Herbicidal activity against Setaria faberi (Giant Foxtail) assessed as growth inhibition at 150 g/ha postemergence treatment measured after 15 days by Greenhouse test; format: functional; conditions: post-emergence, 360 h, read-out: GI
Procedure, shortened: (§1)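 Test compounds were made up as 100 g/L emulsifiable concentrates (DMF solvent, Tween-80 emulsifier) and diluted with water. About 20 seeds were sown 1–3 cm deep in clay soil (pH 6.5, 1.6% organic matter) in 9.5 cm pots, kept at 15–30 °C and 50% RH. Postemergence spray was applied to dicots at the 2-leaf stage and monocots at the 1-leaf stage. Controls were untreated and solvent-treated. Injury was scored visually at 15 days, with three replicates.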

Eclipta prostrata [3] = test: Herbicidal activity against Eclipta prostrata assessed as growth inhibition at 150 g/ha postemergence treatment measured after 15 days by Greenhouse test; format: functional; conditions: post-emergence, 360 h, read-out: GI
Procedure, shortened: as §1

Amaranthus retroflexus [4] = test: Herbicidal activity against Amaranthus retroflexus assessed as growth inhibition at 150 g/ha postemergence treatment measured after 15 days by Greenhouse test; format: functional; conditions: post-emergence, 360 h, read-out: GI
Procedure, shortened: as §1

Echinochloa crus-galli [5] = test: Herbicidal activity against Echinochloa crus-galli (barnyard grass) assessed as growth inhibition at 150 g/ha postemergence treatment measured after 15 days by Greenhouse test; format: functional; conditions: post-emergence, 360 h, read-out: GI
Procedure, shortened: as §1

Digitaria sanguinalis [6] = test: Herbicidal activity against Digitaria sanguinalis (hairy crabgrass) assessed as growth inhibition at 150 g/ha postemergence treatment measured after 15 days by Greenhouse test; format: functional; conditions: post-emergence, 360 h, read-out: GI
Procedure, shortened: as §1

Brassica juncea [7] = test: Herbicidal activity against Brassica juncea assessed as growth inhibition at 150 g/ha postemergence treatment measured after 15 days by Greenhouse test; format: functional; conditions: post-emergence, 360 h, read-out: GI
Procedure, shortened: as §1

Abutilon theophrasti [8] = test: Herbicidal activity against Abutilon theophrasti (velvetleaf) assessed as growth inhibition at 150 g/ha postemergence treatment measured after 15 days by Greenhouse test; format: functional; conditions: post-emergence, 360 h, read-out: GI
Procedure, shortened: as §1

Amaranthus retroflexus [9] = test: Herbicidal activity against Amaranthus retroflexus assessed as growth inhibition at 37.5 g/ha postemergence treatment measured after 15 days by Greenhouse test; format: functional; conditions: post-emergence, 360 h, read-out: GI
Procedure, shortened: (§2)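 Postemergence greenhouse pot test. About 20 seeds per pot, sown 1-3 cm deep in clay soil (pH 6.5, 1.6% organic matter). Plants grown at 15-30 °C and 50% relative humidity. Compounds were made up as 100 g/L emulsifiable concentrates in DMF with Tween-80, then diluted in water. Dicots were sprayed at the 2-leaf stage and monocots at the 1-leaf stage. Controls were untreated and solvent-treated. Injury was scored visually after 15 days, three replicates per treatment.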

Echinochloa crus-galli [10] = test: Herbicidal activity against Echinochloa crus-galli (barnyard grass) assessed as growth inhibition at 37.5 g/ha postemergence treatment measured after 15 days by Greenhouse test; format: functional; conditions: post-emergence, 360 h, read-out: GI
Procedure, shortened: as §2

Brassica juncea [11] = test: Herbicidal activity against Brassica juncea assessed as growth inhibition at 37.5 g/ha postemergence treatment measured after 15 days by Greenhouse test; format: functional; conditions: post-emergence, 360 h, read-out: GI
Procedure, shortened: as §2

Digitaria sanguinalis [12] = test: Herbicidal activity against Digitaria sanguinalis (hairy crabgrass) assessed as growth inhibition at 37.5 g/ha postemergence treatment measured after 15 days by Greenhouse test; format: functional; conditions: post-emergence, 360 h, read-out: GI
Procedure, shortened: as §2

Setaria faberi [13] = test: Herbicidal activity against Setaria faberi (Giant Foxtail) assessed as growth inhibition at 37.5 g/ha postemergence treatment measured after 15 days by Greenhouse test; format: functional; conditions: post-emergence, 360 h, read-out: GI
Procedure, shortened: as §2

Setaria faberi [14] = test: Herbicidal activity against Setaria faberi (Giant Foxtail) assessed as growth inhibition at 75 g/ha postemergence treatment measured after 15 days by Greenhouse test; format: functional; conditions: post-emergence, 360 h, read-out: GI
Procedure, shortened: as §2

Digitaria sanguinalis [15] = test: Herbicidal activity against Digitaria sanguinalis (hairy crabgrass) assessed as growth inhibition at 75 g/ha postemergence treatment measured after 15 days by Greenhouse test; format: functional; conditions: post-emergence, 360 h, read-out: GI
Procedure, shortened: as §2

Echinochloa crus-galli [16] = test: Herbicidal activity against Echinochloa crus-galli (barnyard grass) assessed as growth inhibition at 75 g/ha postemergence treatment measured after 15 days by Greenhouse test; format: functional; conditions: post-emergence, 360 h, read-out: GI
Procedure, shortened: as §2

Abutilon theophrasti [17] = test: Herbicidal activity against Abutilon theophrasti (velvetleaf) assessed as growth inhibition at 75 g/ha postemergence treatment measured after 15 days by Greenhouse test; format: functional; conditions: post-emergence, 360 h, read-out: GI
Procedure, shortened: as §2

Amaranthus retroflexus [18] = test: Herbicidal activity against Amaranthus retroflexus assessed as growth inhibition at 75 g/ha postemergence treatment measured after 15 days by Greenhouse test; format: functional; conditions: post-emergence, 360 h, read-out: GI
Procedure, shortened: as §2

Brassica juncea [19] = test: Herbicidal activity against Brassica juncea assessed as growth inhibition at 75 g/ha postemergence treatment measured after 15 days by Greenhouse test; format: functional; conditions: post-emergence, 360 h, read-out: GI
Procedure, shortened: as §2

Eclipta prostrata [20] = test: Herbicidal activity against Eclipta prostrata assessed as growth inhibition at 75 g/ha postemergence treatment measured after 15 days by Greenhouse test; format: functional; conditions: post-emergence, 360 h, read-out: GI
Procedure, shortened: as §2

Abutilon theophrasti [21] = test: Herbicidal activity against Abutilon theophrasti (velvetleaf) assessed as growth inhibition at 37.5 g/ha postemergence treatment measured after 15 days by Greenhouse test; format: functional; conditions: post-emergence, 360 h, read-out: GI
Procedure, shortened: as §2

Eclipta prostrata [22] = test: Herbicidal activity against Eclipta prostrata assessed as growth inhibition at 37.5 g/ha postemergence treatment measured after 15 days by Greenhouse test; format: functional; conditions: post-emergence, 360 h, read-out: GI
Procedure, shortened: as §2

SMILES	Ki [1] [nM]	inhibition of growth at 150 g/ha (Setaria faberi [2]) [%]	inhibition of growth at 150 g/ha (Eclipta prostrata [3]) [%]	inhibition of growth at 150 g/ha (Amaranthus retroflexus [4]) [%]	inhibition of growth at 150 g/ha (Echinochloa crus-galli [5]) [%]	inhibition of growth at 150 g/ha (Digitaria sanguinalis [6]) [%]	inhibition of growth at 150 g/ha (Brassica juncea [7]) [%]	other results
CC(C)(C)OC(=O)CSc1nc2cc(N3C(=O)C4=C(CCCC4)C3=O)c(F)cc2s1	180	< 50	80	80	< 50	60	80	–
CCOC(=O)Sc1nc2cc(N3C(=O)c4ccccc4C3=O)c(F)cc2s1	510	< 50	80	80	< 50	< 50	–	inhibition of growth at 150 g/ha (Abutilon theophrasti [8]): 80%
CCOC(=O)Sc1nc2cc(N3C(=O)C4=C(CCCC4)C3=O)c(Cl)cc2s1	470	< 50	50	50	< 50	< 50	< 50	–
CCOC(=O)CCSc1nc2cc(N3C(=O)C4=C(CCCC4)C3=O)c(F)cc2s1	110	< 50	80	80	50	50	80	–
COC(=O)CSc1nc2cc(N3C(=O)C4=C(CCCC4)C3=O)c(Cl)cc2s1	3920	< 50	60	60	< 50	< 50	< 50	–
CCOC(=O)CSc1nc2cc(N3C(=O)C4=C(CCCC4)C3=O)c(Cl)cc2s1	1660	< 50	60	80	< 50	< 50	< 50	–
CCOC(=O)CCSc1nc2cc(N3C(=O)c4ccccc4C3=O)c(F)cc2s1	5520	–	–	–	–	–	–	–
COC(=O)Sc1nc2cc(N3C(=O)C4=C(CCCC4)C3=O)c(Cl)cc2s1	520	< 50	60	60	< 50	< 50	< 50	–
CCOC(=O)C(C)Sc1nc2cc(N3C(=O)c4ccccc4C3=O)c(F)cc2s1 (stereo unspecified)	132000	–	–	–	–	–	–	–
COC(=O)CSc1nc2cc(N3C(=O)c4ccccc4C3=O)c(F)cc2s1	2250	–	–	–	–	–	–	–
CCOC(=O)C(C)Sc1nc2cc(N3C(=O)C4=C(CCCC4)C3=O)c(F)cc2s1 (stereo unspecified)	290	60	80	80	60	60	80	–
CCOC(=O)CCSc1nc2cc(N3C(=O)c4ccccc4C3=O)c(Cl)cc2s1	3760	–	–	–	–	–	–	–
CCOC(=O)CCSc1nc2cc(N3C(=O)C4=C(CCCC4)C3=O)c(Cl)cc2s1	320	< 50	60	60	< 50	< 50	60	–
CC(C)OC(=O)CSc1nc2cc(N3C(=O)c4ccccc4C3=O)c(F)cc2s1	1500	< 50	60	80	< 50	< 50	–	inhibition of growth at 150 g/ha (Abutilon theophrasti [8]): 80%
CCCOC(=O)CSc1nc2cc(N3C(=O)C4=C(CCCC4)C3=O)c(F)cc2s1	280	< 50	80	80	60	60	60	–
CCOC(=O)CSc1nc2cc(N3C(=O)C4=C(CCCC4)C3=O)c(F)cc2s1	250	60	50	80	60	60	< 50	–
CCOC(=O)C(C)(C)Sc1nc2cc(N3C(=O)C4=C(CCCC4)C3=O)c(Cl)cc2s1	1660	< 50	60	80	< 50	< 50	< 50	–
CCOC(=O)CCCSc1nc2cc(N3C(=O)C4=C(CCCC4)C3=O)c(Cl)cc2s1	750	< 50	60	80	< 50	< 50	< 50	–
CCOC(=O)C(C)Sc1nc2cc(N3C(=O)c4ccccc4C3=O)c(Cl)cc2s1 (stereo unspecified)	85900	–	–	–	–	–	–	–
CCCOC(=O)CSc1nc2cc(N3C(=O)c4ccccc4C3=O)c(F)cc2s1	1240	50	–	80	< 50	< 50	–	inhibition of growth at 150 g/ha (Abutilon theophrasti [8]): 80%
CCOC(=O)C(C)Sc1nc2cc(N3C(=O)C4=C(CCCC4)C3=O)c(Cl)cc2s1 (stereo unspecified)	800	< 50	60	60	< 50	< 50	< 50	–
COC(=O)CSc1nc2cc(N3C(=O)C4=C(CCCC4)C3=O)c(F)cc2s1	1220	60	80	80	60	60	80	inhibition of growth at 37.5 g/ha (Amaranthus retroflexus [9]): 80%; inhibition of growth at 37.5 g/ha (Echinochloa crus-galli [10]): < 50%; inhibition of growth at 37.5 g/ha (Brassica juncea [11]): 50%; inhibition of growth at 37.5 g/ha (Digitaria sanguinalis [12]): < 50%; inhibition of growth at 37.5 g/ha (Setaria faberi [13]): < 50%; inhibition of growth at 75 g/ha (Setaria faberi [14]): < 50%; inhibition of growth at 75 g/ha (Digitaria sanguinalis [15]): 50%; inhibition of growth at 75 g/ha (Echinochloa crus-galli [16]): 50%; inhibition of growth at 75 g/ha (Abutilon theophrasti [17]): 80%; inhibition of growth at 75 g/ha (Amaranthus retroflexus [18]): 80%; inhibition of growth at 75 g/ha (Brassica juncea [19]): 50%; inhibition of growth at 75 g/ha (Eclipta prostrata [20]): 80%; inhibition of growth at 37.5 g/ha (Abutilon theophrasti [21]): 80%; inhibition of growth at 37.5 g/ha (Eclipta prostrata [22]): 80%
COC(=O)Sc1nc2cc(N3C(=O)C4=C(CCCC4)C3=O)c(F)cc2s1	80	< 50	80	80	< 50	< 50	80	–
CC(C)OC(=O)CSc1nc2cc(N3C(=O)C4=C(CCCC4)C3=O)c(F)cc2s1	210	50	80	80	60	60	60	–
